Drawing on PubChem BioAssay AID504331 (Broad Institute, 2011), this text covers AC50 and activity change, negative = cytotoxicity for 69 compounds.

“And” between values parts separate entries of the source, which are not always exact repeats. Equal entries are not always repeated. The source made the active and inactive calls.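 The calls were made as follows: active = compounds that lower cell viability with a fitted AC50 at most ten times their top valid dose; inconclusive = flat fit showing 30 to 70 percent loss, or poor fit; inactive = the rest.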 Where only a bound is given, the exact number is not on record here.

One test deals with U2OS HRE-luc cells viability, CellTiter-Glo luminescence. Kind of test: U2OS reporter cell viability with added iron – iron-supplemented medium, dry powder, cytotoxicity control for HIF pathway activator project, dose response (AID 504331).
Settings: not given
Summed up:
(§1)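 Material: U2OS HRE-luciferase reporter cells / Quantity: 6,000 cells per well / Compound: 8 concentrations, 3-fold dilution steps / Incubation: cells plated 24 h before dosing, 24 h compound exposure at 37 °C / Measured by: viability luminescence, CellTiter-Glo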
A word on the AC50: it is the concentration giving half of the maximal activity seen. Turning to `c1ccc(-c2csc(Nc3nc(-c4ccccn4)nnc3-c3ccccc3)n2)cc1`, the AC50 is > 38 µM (inactive).
Still for that read-out and setting: the result for `O=C(NC1CCc2ccccc2C1)c1cc(-c2ccccc2)on1` (centres undefined) reads > 38 µM (inactive).
`CC1CN(Cc2ccc(O)c3ncccc23)CC(C)O1` (centres undefined): the AC50 is 15.6 µM.
Still for that read-out and setting: the result for `Cn1c(-c2ccccc2)cnc1Nc1nc(-c2ccccn2)nnc1-c1ccccc1` reads > 38 µM (inactive); that for `OCC1CCN(Cc2ccc(O)c3ncccc23)CC1`, 2.54 µM.
For the compound `Oc1ccc(CNC2Cc3ccccc3C2)c2cccnc12`, the concentration at half-maximal activity (AC50) was 22.5 µM.
In the case of `COc1ccccc1N1CCN(Cc2ccc(O)c3ncccc23)CC1`, the concentration at half-maximal activity (AC50) is 33.2 µM.
Still for that read-out and setting: the figure for `Oc1ccc(CNC2CCc3ccccc32)c2cccnc12` (centres undefined) is 35.7 µM; for `Oc1ccc(CN2CCC3CCCCC3C2)c2cccnc12` (centres undefined) it is 22.5 µM; for `c1ccc(-c2nnc(-c3ccccn3)nc2NCc2ccccn2)cc1` it is > 38 µM (inactive).
Consider `C[C@@H](Nc1nc(-c2ccccn2)nnc1-c1ccccc1)C1CCCCC1`, for which the AC50 was 32 µM.
Still for that read-out and setting: the result for `O=C(c1cc(-c2ccccc2)on1)N1CCN(c2ccncc2)CC1` reads > 38 µM (inactive).
Regarding `c1ccc(-c2nnc(-c3ccccn3)nc2N2CCC(c3ccccc3)C2)cc1` (centres undefined), the half-maximal activity concentration (AC50) is 13.6 µM.
Same read-out and setting: the result for `Oc1ccc(CN2CCc3ccccc3C2)c2cccnc12` reads 23.3 µM and 24.6 µM.

Test system in a further test: not listed separately
Described as above. Particulars: U2OS HRE-luc cells viability, CellTiter-Glo luminescence; at 38 µM (top of the series). Summed up: as §1
(In general: In ATP-based viability assays light output follows the ATP content of the culture.)
With `Cc1ccccc1CNC(=O)c1cc(-c2ccccc2)on1`, the activity change, negative = cytotoxicity was 4.84% (inactive).
On to `CC(C)(C)CCNc1nc(-c2ccccn2)nnc1-c1ccccc1`, for which the activity change, negative = cytotoxicity is -21.1% (inactive).
Still for that read-out and setting: the result for `Cn1c(NC(=O)c2cc(-c3ccccc3)on2)nc2ccccc21` reads 15.8% (inactive); that for `c1ccc(-c2nnc(-c3ccccn3)nc2N2CCC(C3CCCCC3)C2)cc1` (centres undefined), 0.423% (inactive); that for `c1ccc(-c2nnc(-c3ccccn3)nc2NCCN2CCOCC2)cc1`, -5.86% (inactive).
Same read-out and setting: the result for `c1ccc(-c2nnc(-c3ccccn3)nc2N2CCN(c3ccncc3)CC2)cc1` reads 7.73% (inactive); that for `O=C(Nc1cn2ccccc2n1)c1cc(-c2ccccc2)on1`, 15.5% (inactive); that for `c1ccc(-c2nnc(-c3ccccn3)nc2N2CCC(N3CCOCC3)CC2)cc1`, 5.36% (inactive).
`O=C(Nc1ncc2ccccc2n1)c1cc(-c2ccccc2)on1`: the activity change, negative = cytotoxicity is -12.2% (inactive).
The same measure, in the same setting: the figure for `O=C(Nc1ncc(-c2ccccc2)o1)c1cc(-c2ccccc2)on1` is 1.13% (inactive); for `Cn1c(-c2ccccc2)cnc1NC(=O)c1cc(-c2ccccc2)on1` it is -7.51% (inactive).
Still for that read-out and setting: the figure for `N#CC1(c2ccccc2)CCN(Cc2ccc(O)c3ncccc23)CC1` is 10.7% (inactive); for `c1ccc(CNc2nc(-c3ccccn3)nnc2-c2ccccc2)cc1` it is 0.83% (inactive).
On the same count and under the same terms, the figure for `CC(C)(C)CCNC(=O)c1cc(-c2ccccc2)on1` is -4% (inactive); for `O=C(NCCCO)c1cc(-c2ccccc2)on1` it is -4.34% (inactive).
With `Cc1cccc(CNc2nc(-c3ccccn3)nnc2-c2ccccc2)c1`, the activity change, negative = cytotoxicity was -8.02% (inactive).
Still for that read-out and setting: the figure for `O=C(Nc1nc2ccccc2s1)c1cc(-c2ccccc2)on1` is 11.3% (inactive); for `O=C(NCCN1CCCCC1)c1cc(-c2ccccc2)on1` it is 14% (inactive).
The same measure, in the same setting: the result for `CCCCNC(=O)c1cc(-c2ccccc2)on1` reads 5.24% (inactive); that for `O=C(c1cc(-c2ccccc2)on1)N1CCc2cccnc21`, -7.82% (inactive).
Consider `OCCCNc1nc(-c2ccccn2)nnc1-c1ccccc1`, for which the activity change, negative = cytotoxicity was 12.8% (inactive).
For `Cc1cccc(NC(=O)c2cc(-c3ccccc3)on2)n1`, the activity change, negative = cytotoxicity is -3.67% (inactive).
Consider `Cc1cccc(CNC(=O)c2cc(-c3ccccc3)on2)c1`, for which the activity change, negative = cytotoxicity is -4.42% (inactive).
For the compound `CN(C)c1nc(-c2ccccn2)nnc1-c1ccccc1`, the activity change, negative = cytotoxicity was 13.9% (inactive).
Same read-out and setting: the result for `O=C(NCC1CCCCC1)c1cc(-c2ccccc2)on1` reads -8.74% (inactive).
Still for that read-out and setting: the figure for `C=CCNc1nc(-c2ccccn2)nnc1-c1ccccc1` is 6.06% (inactive).
Turning to `O=C(NCc1ccccc1)c1cc(-c2ccccc2)on1`, the activity change, negative = cytotoxicity is 6.28% (inactive).
Same read-out and setting: the result for `c1ccc(-c2nnc(-c3ccccn3)nc2NCC2CC2)cc1` reads 4.24% (inactive); that for `c1ccc(-c2nnc(-c3ccccn3)nc2NCCc2ccccn2)cc1`, -1.62% (inactive); that for `O=C(Nc1nnc(-c2ccccc2)s1)c1cc(-c2ccccc2)on1`, 13.2% (inactive).
As to `c1ccc(-c2nnc(-c3ccccn3)nc2NCc2cccnc2)cc1`, the activity change, negative = cytotoxicity was 17% (inactive).
With `CC(C)(C)OC(=O)N1CCN(Cc2ccc(O)c3ncccc23)CC1`, the activity change, negative = cytotoxicity was 8.63% (inactive).
As for `O=C(Nc1ccc2ccccc2n1)c1cc(-c2ccccc2)on1`, the activity change, negative = cytotoxicity is 13% (inactive).
The same measure, in the same setting: the figure for `O=C(NCCCCO)c1cc(-c2ccccc2)on1` is 1.09% (inactive).
On the same count and under the same terms, the result for `O=C(NC1Cc2ccccc2C1)c1cc(-c2ccccc2)on1` reads -12.2% (inactive); that for `O=C(NCCN1CCOCC1)c1cc(-c2ccccc2)on1`, 12.9% (inactive); that for `O=C(NCCCN1CCOCC1)c1cc(-c2ccccc2)on1`, 11% (inactive).
Same read-out and setting: the result for `c1ccc(-c2cccc(CNc3nc(-c4ccccn4)nnc3-c3ccccc3)c2)cc1` reads -2.48% (inactive).
For `Cc1ccc(CNC(=O)c2cc(-c3ccccc3)on2)cc1`, the activity change, negative = cytotoxicity is -12.1% (inactive).
Still for that read-out and setting: the result for `Cc1ccccc1CNc1nc(-c2ccccn2)nnc1-c1ccccc1` reads -20% (inactive); that for `O=C(Nc1nc(-c2ccccc2)cs1)c1cc(-c2ccccc2)on1`, 8.59% (inactive).
The same measure, in the same setting: the result for `c1ccc(-c2nnc(-c3ccccn3)nc2NCCCN2CCOCC2)cc1` reads 9.59% (inactive).
On the same count and under the same terms, the figure for `CN1CCN(c2nc(-c3ccccn3)nnc2-c2ccccc2)CC1` is -22.1% (inactive); for `CN(C)CCNC(=O)c1cc(-c2ccccc2)on1` it is 11% (inactive).
Regarding `Oc1ccc(CN2CCC(Cc3ccccc3)CC2)c2cccnc12`, the activity change, negative = cytotoxicity was -1.73% (inactive).
The same measure, in the same setting: the figure for `O=C(NCCCn1ccnc1)c1cc(-c2ccccc2)on1` is -7.58% (inactive).
For `O=C(c1cc(-c2ccccc2)on1)N1CCC(CO)CC1`, the activity change, negative = cytotoxicity was 7.47% (inactive).
Consider `c1ccc(-c2nnc(Nc3nc(-c4ccccn4)nnc3-c3ccccc3)s2)cc1`, for which the activity change, negative = cytotoxicity was 5.32% (inactive).
Consider `O=C(NCC1CC1)c1cc(-c2ccccc2)on1`, for which the activity change, negative = cytotoxicity was 20.9% (inactive).
Same read-out and setting: the figure for `Cc1ccc(NC(=O)c2cc(-c3ccccc3)on2)cn1` is -4.1% (inactive).
For `CN1CCN(C(=O)c2cc(-c3ccccc3)on2)CC1`, the activity change, negative = cytotoxicity is 2.12% (inactive).
On the same count and under the same terms, the figure for `O=C(c1cc(-c2ccccc2)on1)N1CCC(N2CCCC2)CC1` is -1.03% (inactive); for `O=C(c1cc(-c2ccccc2)on1)N1CCC(N2CCOCC2)CC1` it is 5.61% (inactive).
On the same count and under the same terms, the result for `O=C(Nc1cnc2ccccc2c1)c1cc(-c2ccccc2)on1` reads -0.953% (inactive); that for `c1ccc(-c2nnc(-c3ccccn3)nc2NCC2CCOCC2)cc1`, 5.99% (inactive).
